# Hits are enriched below; roughly 3.8% of the tested compounds scored in any of these assays.
# KCNK3 block – human KCNK3 channel inhibition, primary screen; O14649; CHO-KCNK3 thallium flux, FluxOR fluorescence; active compounds read low; B-score at 10 µM; 0.84% of 340,000 active; AID 602410;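 active means B-score under library mean minus 4 SD, starting fluorescence ratio at most library mean plus 5 SD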;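 further: more negative B-score means stronger inhibition of thallium flux through KCNK3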
# KCNQ1 block – human KCNQ1 channel inhibition | P51787 | CHO-K1 KCNQ1, FluxOR thallium flux fluorescence; active compounds read high | B-score at 10 µM | 1.3% of 310,000 active;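 active means compounds whose thallium flux B-score, printed positive for inhibition, exceeds three library SD while starting fluorescence stays within three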;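 further: channel opened by potassium depolarization with thallium stimulus after 20 min compound exposure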
# Target sequence (P51787 whole entry, looked up): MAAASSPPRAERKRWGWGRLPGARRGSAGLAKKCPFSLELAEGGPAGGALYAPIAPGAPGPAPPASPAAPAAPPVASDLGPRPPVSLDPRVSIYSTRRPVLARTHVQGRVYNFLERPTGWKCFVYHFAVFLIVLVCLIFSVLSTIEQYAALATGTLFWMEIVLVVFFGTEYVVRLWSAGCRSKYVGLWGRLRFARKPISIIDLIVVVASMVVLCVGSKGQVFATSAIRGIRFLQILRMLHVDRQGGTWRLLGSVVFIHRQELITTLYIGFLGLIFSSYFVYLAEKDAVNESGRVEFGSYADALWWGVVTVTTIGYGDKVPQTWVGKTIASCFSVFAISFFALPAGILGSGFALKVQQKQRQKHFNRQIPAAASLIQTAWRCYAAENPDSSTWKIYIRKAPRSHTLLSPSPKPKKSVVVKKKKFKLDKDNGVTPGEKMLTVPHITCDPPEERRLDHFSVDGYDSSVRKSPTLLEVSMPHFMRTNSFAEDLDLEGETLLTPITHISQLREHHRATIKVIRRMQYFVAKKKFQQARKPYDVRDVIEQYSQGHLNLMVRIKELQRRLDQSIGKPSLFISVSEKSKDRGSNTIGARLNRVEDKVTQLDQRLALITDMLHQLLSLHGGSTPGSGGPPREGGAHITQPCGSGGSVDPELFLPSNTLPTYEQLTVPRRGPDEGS
# KCNQ1 act – potentiators or activators of human KCNQ1 potassium channel | P51787 | AID 2648 | 0.35% of 310,000 active | B-score at 10 µM | CHO-K1 KCNQ1, thallium flux FluxOR fluorescence; active compounds read high;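 active means fluorescence ratio B-score, a plate-corrected score, at least three library SD, with initial intensity B-score within 5 SD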
#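 Assay system: stable KCNQ1 CHO-K1 line; medium: assay buffer, equal DMSO in all wells; timing: 90 min dye loading and 20 min compound exposure, both at room temperature; technique: kinetic FluxOR thallium fluorescence, 10-s 1-Hz baseline, 110-s post-stimulus read; read-out basis: B score of baseline-normalized fluorescence ratio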
# KCNK9 block – human KCNK9 channel inhibition; Q9NPC2; HEK293 KCNK9, FluxOR thallium flux fluorescence; active compounds read low; B-score at 10 µM; 1.2% of 310,000 active;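 active means ratio B-score over 3 SD below the library mean, with starting fluorescence within 5 SD of its mean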;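 further: negative B-score means less thallium flux so channel inhibition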
# hERG protect – hERG (human) protection from proarrhythmic block. Q12809. activation (rescue from dofetilide block), less the hit threshold, % at 10 µM. 0.51% of 310,000 active. CHO-hERG, FluxOR thallium flux, dofetilide IC70 present;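 active means activation above the mean of controls blocked by dofetilide plus 5 SD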;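 further: thallium influx through hERG after potassium depolarization seen as dye fluorescence rise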
# Kir21 inh – inhibitors of mouse Kir2.1 inward-rectifier potassium channel; B-score at 10 µM; 0.85% of 310,000 active; HEK293-Kir2.1, FluxOR thallium flux fluorescence; active compounds read low; P35561; AID 1672;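 active means fluorescence ratio B-score at or below minus 3 SD of library scores, with starting-brightness B-score within 2 SD, cut at about -4.2 in these data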;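 further: channel flux triggered by added potassium and thallium sulfate stimulus; B-score of peak minus minimum fluorescence over baseline after thallium stimulus; more negative B-score means stronger Kir2.1 block with less thallium influx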
# KCNQ1 inh valid – reconfirmed blocker of the human KCNQ1 potassium channel | shares compounds with KCNQ1 block | KCNQ1 cell line, FluxOR thallium flux fluorescence | inhibition, % at 10 µM | 93% of 1,600 active | AID 588353;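 active means primary screen active, with duplicate mean exceeding buffer control mean plus 3 SD of buffer wells, cut at about 28% in these data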;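 further: 0% = buffer control ratio and 100% = XE991 inhibitor control ratio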
# CHO Tl flux – counter-screen for KCNQ1 inhibitors: effect in parental CHO cells; shares compounds with KCNQ1 block; parental CHO-K1, FluxOR thallium flux fluorescence ratio; active compounds read low; zero means no signal rise above baseline; fluorescence ratio (Tl flux) at 10 µM; 21% of 1,600 active; AID 588366;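 active means mean of duplicate thallium-flux fluorescence ratios in parental host cells more than 5 SD below the buffer control mean, cut at about 0.38 in these data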;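 further: ratio is peak minus minimum fluorescence divided by baseline fluorescence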
# KCNQ1 ephys val – blocks human KCNQ1 current in automated patch clamp; shares compounds with KCNQ1 block; KCNQ1-CHO cells; calls only at 10 µM; 20% of 490 active; AID 624120;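 active means KCNQ1 current drop exceeding 3 SD of negative control wells, seen in both duplicate runs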;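 further: steady state current during a 2 s step from -80 to +40 mV; negative values mean current inhibition and positive values mean potentiation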
# KCNQ2 inh – selectivity of KCNQ1 inhibitors: inhibition of rat KCNQ2 channel | shares compounds with KCNQ1 block | 71% of 1,600 active | KCNQ2 cells, FluxOR thallium flux fluorescence | AID 651746 | inhibition, % at 10 µM;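 active means mean percent inhibition of the KCNQ2 thallium signal more than 5 SD above the buffer-only control wells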;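 further: KCNQ2 expressed in CHO cells; 0% = buffer control wells and 100% = XE-991 inhibitor control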
# KCNQ1-KCNE1 inh – human KCNQ1/KCNE1 inhibition in KCNQ1 specificity screen. shares compounds with KCNQ1 block. KCNQ1/KCNE1 cells, FluxOR thallium flux fluorescence. inhibition, % at 10 µM. 77% of 1,600 active. AID 652147;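 active means mean percent inhibition of duplicate wells above the buffer-only control mean plus 3 SD of those controls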;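 further: 0% = buffer only wells and 100% = XE-991 inhibitor control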
# An asterisk follows results filed as active; i = inactive; . = no result given; + = active, no number.
SMILES,KCNK3 block,KCNQ1 block,KCNQ1 act,KCNK9 block,hERG protect,Kir21 inh,KCNQ1 inh valid,CHO Tl flux,KCNQ2 inh,KCNQ1-KCNE1 inh,others
O=C(COC(=O)C12CC3CC(CC(C3)C1)C2)NCCc1ccccc1,i,i,i,i,-11,-0.4,.,.,.,.,
Oc1ccc(-c2nc3ccccc3nc2-c2ccccc2)cc1,i,7*,i,i,-13,0.64,84*,0.38*,71%*,110%*,
O=C(COC(=O)COc1ccc(Cl)cc1)NC1CC1,i,.,.,.,.,.,.,.,.,.,
COc1ccc(CCNC(=O)CCS(=O)(=O)c2ccc3nc(C)sc3c2)cc1OC,i,i,i,i,-14,0.94,.,.,.,.,
NC(=O)c1ncn([C@@H]2O[C@H](CNCc3cccc(OC4CCCC4)c3)[C@@H](O)[C@H]2O)n1,i,.,.,.,.,.,.,.,.,.,
CCOc1ccccc1NC(=O)C(OC(=O)c1ccccc1)c1ccccc1 (centres undefined),i,6*,i,-6.9*,-2,0.26,90*,0.4,107%*,126%*,KCNQ1 ephys val=i
CCOc1ccc(OCc2ccc(C(=O)N3CCOCC3)cc2)cc1,i,i,i,i,-9,0.15,.,.,.,.,
O=C(CN1CCN(C(=O)C2CCN(C(=O)/C=C/c3ccccc3)CC2)CC1)Nc1ccccc1Cl,i,.,.,.,.,.,.,.,.,.,
CCc1ccc(N(CC(=O)Nc2nc3ccc(C)cc3s2)S(=O)(=O)c2c(C)noc2C)cc1,i,9*,i,i,-5,0.03,71*,0.42,73%*,138%*,
COc1ccc(N(CC(=O)NN=C2CCN(C)CC2)S(=O)(=O)c2ccc(NC(C)=O)cc2)cc1,i,i,i,i,-5,-0.12,.,.,.,.,
Fc1ccc(NC(=S)Nc2cccnc2)cc1Cl,i,8*,i,i,-13,0.55,66*,0.47,i,34%*,
CC(C)[C@@H](NC(=O)C1CCC(CNC(=O)[C@H](Cc2ccccc2)NC(=O)OC(C)(C)C)CC1)C(=O)O (some centres undefined),i,i,i,i,-9,2.8,.,.,.,.,
O=C(CCc1ccccc1)c1c(O)cc(O)cc1O,i,10*,i,i,-38,0.84,123*,0.37*,102%*,177%*,
Fc1ccc(NC(=S)Nc2ccccc2N2CCOCC2)cc1Cl,i,9*,i,i,-22,-7.4*,0,0.5,i,i,
Cn1c(=O)c2[nH]c(-c3ccccc3)c(O)c2n(C)c1=O,i,7*,i,i,-11,-2.3,45*,0.39,i,91%*,
O=C(CNc1cc(S(=O)(=O)N2CCOCC2)ccc1N1CCCC1)Nc1ccc(Cl)cc1,i,.,.,.,.,.,.,.,.,.,
O=C(CSc1ccc2ccccc2c1)Nc1ccncc1,i,7*,i,i,-10,-0.68,90*,0.54,75%*,i,KCNQ1 ephys val=i
O=C(NCc1ccccc1CN1CCCC1)c1ccc(Cl)c(S(=O)(=O)N2CCCC2)c1,i,.,.,.,.,.,.,.,.,.,

# Source: PubChem
